Legend:
[1] = target: T1, cGMP-specific 3',5'-cyclic phosphodiesterase (Bos taurus, UniProt Q28156); experiment: Inhibitory activity against phosphodiesterase was determined in vitro using bovine aorta, at 1 uM cGMP for cGMP-PDE.
[2] = target: cAMP phosphodiesterase (Bos taurus); experiment: Inhibitory activity against phosphodiesterase was determined in vitro using bovine aorta, at 1 uM cAMP for cAMP-PDE.
Phosphodiesterase 1 [3] = target: T2, Phosphodiesterase 1 (Bos taurus, UniProt Q01061+P14100); experiment: Inhibitory activity against phosphodiesterase was determined in vitro using bovine aorta, at 1 uM cGMP in the presence of calcium (10 uM) and calmodulin (15 nM); format: protein assay
How it was run: (§1)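 Calmodulin-dependent PDE peak taken from DEAE-trisacryl gradient fractions of a 105000g vascular smooth muscle supernatant. Assayed with 1 μM cGMP substrate, CaCl2 and excess bovine brain calmodulin, keeping hydrolysis ≤15%. Drugs in DMSO or DMF, final solvent ≤1%. IC50 from linear regression of % activity vs log concentration, using at least six points. Mean ± SEM of three separate enzyme preparations.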

[4] = Inhibition of phosphodiesterase from bovine aorta with 1 uM cGMP calcium (10 uM) and calmodulin (15 nM); parameters: species or system Bos taurus; how it was run: as §1
[5] = target: T1, cGMP-specific 3',5'-cyclic phosphodiesterase; experiment: Inhibition of cGMP-PDE phosphodiesterase from bovine aorta using 1 uM cGMP
How it was run: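 Enzyme from the 105000g supernatant, separated on DEAE-trisacryl with a 0–0.4 NaCl gradient; the cGMP-PDE peak was dialysed and stored at −80 °C. Assayed without calcium, with EGTA, at 1 μM cGMP, keeping hydrolysis ≤15%. Drugs were in DMSO or DMF, ≤1% final.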

Phosphodiesterase 1 [6] = target: T2, Phosphodiesterase 1; experiment: Inhibitory activity against […] phosphodiesterase was determined in vitro using bovine aorta, at 1 uM cGMP in the presence of calcium (10 uM) and calmodulin (15 nM); Compound is insignificant.; format: protein assay
[7] = target: T1, cGMP-specific 3',5'-cyclic phosphodiesterase; experiment: Inhibitory activity against phosphodiesterase was determined in vitro using bovine aorta, at 1 uM cGMP for cGMP-PDE;Compound is insignificant.
[8] = target: cAMP phosphodiesterase (Bos taurus); experiment: Inhibitory activity against phosphodiesterase was determined in vitro using bovine aorta, at 1 uM cAMP for cAMP-PDE.; remark: listed apart in the source
[9] = target: cAMP phosphodiesterase (Bos taurus); experiment: Inhibition of cAMP-PDE phosphodiesterase from bovine aorta using 1 uM cAMP (insignificant)
[10] = target: T1, cGMP-specific 3',5'-cyclic phosphodiesterase; experiment: Inhibition of cGMP-PDE phosphodiesterase from bovine aorta using 1 uM cGMP (insignificant)
Phosphodiesterase 1 [11] = target: T2, Phosphodiesterase 1; experiment: Inhibition of phosphodiesterase from bovine aorta with 1 uM cGMP calcium (10 uM) and calmodulin (15 nM) (insignificant); format: protein assay; how it was run: as §1

In the case of `COc1ccc(C2CNC(=O)C2)cc1OCC(C)C` (centres undefined), the IC50 [1] is reported as over 1000 µM, the IC50 [2] is reported as 18 µM and the IC50 (Phosphodiesterase 1 [3]) is reported as over 0.001 M.
`COc1ccc(C2CNC(=O)C2C)cc1OC` (centres undefined) showed an IC50 [1] of over 1000 µM, an IC50 [2] of 22 µM and an IC50 (Phosphodiesterase 1 [3]) of over 0.001 M.
`CCCCOc1cc(CC2CNC(=O)N2)ccc1OC` (centres undefined) [RO-201724] showed an IC50 [1] of 380 µM and an IC50 (Phosphodiesterase 1 [3]) of 940 µM.
`COc1ccc(C2CNC(=O)C2)cc1OCCCC(=O)O` (centres undefined) gave an IC50 [1] of over 1000 µM, an IC50 [2] of 400 µM and an IC50 (Phosphodiesterase 1 [3]) of over 0.001 M.
For `COc1cc2c(cc1OC)-c1c/c(=N\c3c(C)cc(C)cc3C)n(C)c(=O)n1CC2` [TREQUINSIN], the IC50 [4] was 13 µM and the IC50 [5] was 5 µM.
`COc1ccc(C2CC(=O)N(Cc3ccccc3)C2)cc1OC` (centres undefined) showed an IC50 (Phosphodiesterase 1 [6]) of over 0.001 M and an IC50 [7] of over 1000 µM.
Work on `COc1ccc(C2CNC(=O)C2)cc1OCc1ccccc1` (centres undefined) yielded an IC50 [1] of 174 µM, an IC50 [2] of 96 µM and an IC50 (Phosphodiesterase 1 [3]) of over 0.001 M.
Compound `COc1ccc(C2CNC(=O)C2)cc1OC1CCCC1` (centres undefined) [ROLIPRAM] has an IC50 (Phosphodiesterase 1 [3]) of 2700 µM.
Work on `CCCCOc1cc(C2CN=C(S)C2)ccc1OC` (centres undefined) yielded an IC50 [8] of 500 µM, an IC50 (Phosphodiesterase 1 [6]) of over 0.001 M and an IC50 [5] of 195 µM.
Work on `COc1cc2c(cc1OC)[C@@H]1CNC(=O)[C@@H]1CC2` yielded an IC50 [8] of 220 µM, an IC50 (Phosphodiesterase 1 [6]) of over 0.001 M and an IC50 [7] of over 1000 µM.
Compound `CCCCOc1ccc(C2CNC(=O)C2)cc1OC` (centres undefined) has an IC50 [1] of over 1000 µM, an IC50 [2] of over 0.001 M and an IC50 (Phosphodiesterase 1 [3]) of over 0.001 M.
For `CCCCNC(=O)CCCOc1cc(C2CNC(=O)C2)ccc1OC` (centres undefined), the IC50 [1] was over 1000 µM, the IC50 [2] was 16 µM and the IC50 (Phosphodiesterase 1 [3]) was over 0.001 M.
`COc1ccc(C2CNC(=O)C2)cc1O` (centres undefined) gave an IC50 [1] of over 1000 µM, an IC50 [2] of over 0.001 M and an IC50 (Phosphodiesterase 1 [3]) of over 0.001 M.
For `CCCCOc1cc(C2CNC(=O)C2)ccc1OC` (centres undefined), the IC50 [1] was over 1000 µM, the IC50 [2] was 13 µM and the IC50 (Phosphodiesterase 1 [3]) was over 0.001 M.
`COc1ccc(C2CCNC2)cc1OC.O=C(O)C(=O)O` (centres undefined) gave an IC50 [9] of over 0.001 M, an IC50 (Phosphodiesterase 1 [6]) of over 0.001 M and an IC50 [7] of over 1000 µM.
In the case of `COc1ccc(C2CC(=O)N(C)C2)cc1OC` (centres undefined), the IC50 (Phosphodiesterase 1 [6]) is reported as over 0.001 M and the IC50 [7] is reported as over 1000 µM.
For `COc1ccc(C2CC(=O)N(c3ccccc3)C2)cc1OC` (centres undefined), the IC50 [4] was 230 µM and the IC50 [10] was over 1000 µM.
With `CCOC(=O)C1C(=O)NCC1c1ccc(OC)c(OC)c1` (centres undefined) the IC50 [8] was 21 µM, the IC50 (Phosphodiesterase 1 [6]) was over 0.001 M and the IC50 [7] was over 1000 µM.
Work on `COc1ccc(C2CNC(=O)C2)cc1OCCCC(=O)N(C)C1CCCCC1` (centres undefined) yielded an IC50 [1] of over 1000 µM, an IC50 [2] of 34 µM and an IC50 (Phosphodiesterase 1 [3]) of over 0.001 M.
Compound `CCOC(=O)CCCOc1cc(C2CNC(=O)C2)ccc1OC` (centres undefined) has an IC50 [1] of over 1000 µM, an IC50 [2] of 30 µM and an IC50 (Phosphodiesterase 1 [3]) of over 0.001 M.
Compound `CCCCOc1cccc(C2CNC(=O)C2)c1` (centres undefined) has an IC50 [5] of over 1000 µM, an IC50 [2] of over 0.001 M and an IC50 (Phosphodiesterase 1 [3]) of over 0.001 M.
`COc1cc2c(cc1OC)[C@@H]1CNC(=O)[C@H]1CC2` gave an IC50 [10] of over 1000 µM, an IC50 [8] of 138 µM and an IC50 (Phosphodiesterase 1 [11]) of over 0.001 M.
Compound `COc1ccc(C2CNC(=O)C2)cc1OC` (centres undefined) has an IC50 [1] of over 1000 µM and an IC50 (Phosphodiesterase 1 [3]) of over 0.001 M.
Work on `C#CCOc1cc(C2CNC(=O)C2)ccc1OC` (centres undefined) yielded an IC50 [1] of over 1000 µM and an IC50 (Phosphodiesterase 1 [3]) of over 0.001 M.
`CCCCOc1ccc(C2CNC(=O)C2)cc1` (centres undefined) gave an IC50 [9] of over 0.001 M, an IC50 (Phosphodiesterase 1 [6]) of over 0.001 M and an IC50 [7] of over 1000 µM.
In the case of `C=C(C)COc1cc(C2CNC(=O)C2)ccc1OC` (centres undefined), the IC50 [1] is reported as over 1000 µM, the IC50 [2] is reported as 24 µM and the IC50 (Phosphodiesterase 1 [3]) is reported as over 0.001 M.
For `COc1ccc(C2CC(=O)N(C(C)=O)C2)cc1OC` (centres undefined), the IC50 [8] was 25 µM, the IC50 (Phosphodiesterase 1 [6]) was over 0.001 M and the IC50 [5] was over 1000 µM.
Compound `COc1ccc(C2CC(=O)N(C(=O)c3ccccc3)C2)cc1OC` (centres undefined) has an IC50 [10] of over 1000 µM, an IC50 [8] of 58 µM and an IC50 (Phosphodiesterase 1 [11]) of over 0.001 M.
In the case of `COc1ccc(C2CNC(=O)C2C(=O)O)cc1OC` (centres undefined), the IC50 (Phosphodiesterase 1 [6]) is reported as over 0.001 M and the IC50 [7] is reported as over 1000 µM.
With `O=C1CC(c2ccccc2)CN1` (centres undefined) the IC50 [5] was over 1000 µM and the IC50 (Phosphodiesterase 1 [3]) was over 0.001 M.
`CCC(C)COc1cc(C2CNC(=O)C2)ccc1OC` (centres undefined) showed an IC50 [1] of 200 µM and an IC50 (Phosphodiesterase 1 [3]) of over 0.001 M.
In the case of `COc1cc2c(cc1OC)[C@H]1CC(=O)NC1C2` (some centres undefined), the IC50 [8] is reported as 800 µM, the IC50 (Phosphodiesterase 1 [6]) is reported as over 0.001 M and the IC50 [7] is reported as over 1000 µM.
